{"data": "Measurements of several laboratories", "note": "Lines come from different studies, so protocols differ."}
{"Structure (SMILES)": "Clc1cccc(/C=N/N=C/c2cccc(Cl)c2)c1", "read-out": "DPPH scavenging", "quantity": "IC50", "value": "2350 µM"}
{"Structure (SMILES)": "CCN(CC)c1ccc(/C=N/c2ccc(F)c(Cl)c2)c(O)c1", "read-out": "DPPH scavenging", "quantity": "IC50", "value": "47.6 µM"}
{"Structure (SMILES)": "Clc1ccc(/C=N/N=C/c2ccc(Cl)cc2Cl)c(Cl)c1", "read-out": "DPPH scavenging", "quantity": "IC50", "value": "> 3000 µM"}
{"Structure (SMILES)": "O=C(Nc1ccccc1)Nc1ccc(Oc2nnc(-c3ccc(Cl)cc3)c3ccccc23)cc1", "target or system": "MCF7", "read-out": "cell growth or viability", "technique": "MTT", "tested at": "10 µM", "time": "24 h", "quantity": "viability", "value": "5.36%"}
{"Structure (SMILES)": "C=CC(=O)NC1CCN(c2ncc3ncnc(Nc4ccc(Oc5ccc6c(c5)ncn6C)c(C)c4)c3n2)CC1", "target or system": "NCI-H2126", "read-out": "cell growth or viability", "quantity": "EC50", "value": "1100 nM"}
{"Structure (SMILES)": "CCOC(=O)c1nn(-c2cccc(Cl)c2)/c(=N/N=C(\\C)c2ccc(NC(=O)c3ccc(Cl)cc3)cc2)s1", "target or system": "MCF7", "read-out": "cell growth or viability", "technique": "MTT", "tested at": "0.625 µM", "quantity": "viability", "value": "3.92%"}
{"Structure (SMILES)": "Cc1c(C)c2c(c(C)c1O)CCC(C)(C(=O)O)O2 (centres unmarked)", "read-out": "DPPH scavenging", "quantity": "IC50", "value": "70.2 µM"}
{"Structure (SMILES)": "S=C(Nc1ccccc1)Nc1ccc(Oc2nnc(-c3ccc(Cl)cc3)c3ccccc23)cc1", "target or system": "MCF7", "read-out": "cell growth or viability", "technique": "MTT", "tested at": "0.312 µM", "time": "24 h", "quantity": "viability", "value": "100%"}
{"Structure (SMILES)": "COc1cc(/C=N/N=C/c2cc(OC)c(OC)c(OC)c2)cc(OC)c1OC", "read-out": "DPPH scavenging", "quantity": "IC50", "value": "2390 µM"}
{"Structure (SMILES)": "O=C(Nc1ccc(Oc2nnc(-c3ccc(Cl)cc3)c3ccccc23)cc1)c1cccc([N+](=O)[O-])c1", "target or system": "MCF7", "read-out": "cell growth or viability", "technique": "MTT", "tested at": "10 µM", "quantity": "cell death", "value": "92%"}
{"Structure (SMILES)": "CC(=O)c1nn(-c2ccc(C)cc2)/c(=N/N=C(\\C)c2ccc(NC(=O)c3ccccc3)cc2)s1", "target or system": "MCF7", "read-out": "cell growth or viability", "technique": "MTT", "tested at": "0.156 µM", "quantity": "viability", "value": "9.14%"}
{"Structure (SMILES)": "O=C1O[C@H]([C@@H](O)CO)C(O)=C1O", "read-out": "DPPH scavenging", "technique": "absorbance", "time": "30 min", "quantity": "IC50", "value": "12.4 µM"}
{"Structure (SMILES)": "Nc1ccc(/C=N/N=C/c2ccc(N)cc2)cc1", "read-out": "DPPH scavenging", "quantity": "IC50", "value": "> 3000 µM"}
{"Structure (SMILES)": "CC(=O)c1nn(-c2ccccc2Cl)/c(=N/N=C(\\C)c2ccc(NC(=O)c3ccccc3)cc2)s1", "target or system": "MCF7", "read-out": "cell growth or viability", "technique": "MTT", "tested at": "0.625 µM", "quantity": "viability", "value": "6.6%"}
{"Structure (SMILES)": "CC(=NNC(=S)Nc1ccccc1)c1ccc(Nc2nnc(-c3ccc(Cl)cc3)c3ccccc23)cc1", "target or system": "MCF7", "read-out": "cell growth or viability", "technique": "MTT", "tested at": "1.25 µM", "time": "24 h", "quantity": "viability", "value": "27.5%"}
{"Structure (SMILES)": "C=C(C)[C@@H]1CC[C@@H](C)C[C@H]1OCc1ccccc1", "target or system": "MCF7", "read-out": "cell growth or viability", "technique": "MTT", "tested at": "30 µM", "time": "72 h", "quantity": "inhibition", "value": "31.6%"}
{"Structure (SMILES)": "CCOC(=O)c1nn(-c2cccc(Cl)c2)/c(=N/N=C(\\C)c2ccc(NC(=O)c3ccccc3)cc2)s1", "target or system": "MCF7", "read-out": "cell growth or viability", "technique": "MTT", "tested at": "0.156 µM", "quantity": "viability", "value": "59.2%"}
{"Structure (SMILES)": "Brc1ccccc1/C=N/N=C/c1ccccc1Br", "read-out": "DPPH scavenging", "quantity": "IC50", "value": "> 3000 µM"}
{"Structure (SMILES)": "CC(=NNC(=O)c1ccccc1)c1ccc(Nc2nnc(-c3ccc(Cl)cc3)c3ccccc23)cc1", "target or system": "MCF7", "read-out": "cell growth or viability", "technique": "MTT", "tested at": "2.5 µM", "quantity": "cell death", "value": "86.3%"}
{"Structure (SMILES)": "CCN(CC)c1ccc(/C=N/c2ccc(F)cc2)c(O)c1", "read-out": "DPPH scavenging", "quantity": "IC50", "value": "30.1 µM"}
